Results: ChEMBL document CHEMBL2016498, “Synthesis and antiviral activity of a series of 1'-substituted 4-aza-7,9-dideazaadenosine C-nucleosides” (Bioorg Med Chem Lett, 2012)

tested on: Yellow fever virus; assay: Antiviral activity against Yellow fever virus 17D infected in human HeLa cells assessed as inhibition of virus induced cytopathic effect after 24 hrs by MTS assay; type: functional, cell-based; settings: not given

Question: Which EC50 does the source give for `N#C[C@@]1(c2ccc3c(N)ncnn23)O[C@H](CO)[C@@H](O)[C@H]1O` [GS-441524] here?
Answer: Its EC50 is 11 µM.

tested on: dengue virus type 2; assay: Antiviral activity against Dengue virus type 2 New Guinea C infected in african green monkey Vero E6 cells assessed as inhibition of virus induced cytopathic effect after 24 hrs by MTS assay; type: functional, organism-based; settings: not given

Question: For `C[C@@]1(c2ccc3c(N)ncnn23)O[C@H](CO)[C@@H](O)[C@H]1O`, which EC50 is on record?
Answer: The EC50 was greater than 30 µM.

Question: Which EC50 does the source give for `N#C[C@@]1(c2ccc3c(N)ncnn23)O[C@H](CO)[C@@H](O)[C@H]1O` [GS-441524] here?
Answer: The EC50 was 9.46 µM.

tested on: West Nile virus; assay: Antiviral activity against West nile virus NY99 infected in african green monkey Vero cells assessed as inhibition of virus induced cytopathic effect after 24 hrs by MTS assay; type: functional, organism-based; settings: NY-99, Vero

Question: For `C[C@@]1(c2ccc3c(N)ncnn23)O[C@H](CO)[C@@H](O)[C@H]1O`, which EC50 is on record?
Answer: The EC50 was greater than 30 µM.

Question: Which EC50 does the source give for `N#C[C@@]1(c2ccc3c(N)ncnn23)O[C@H](CO)[C@@H](O)[C@H]1O` [GS-441524] here?
Answer: Its EC50 is greater than 30 µM.

tested on: Influenza A virus; assay: Antiviral activity against Influenza A virus H3N2 infected in MDCK cells assessed as inhibition of virus induced cytopathic effect after 24 hrs by MTS assay; type: functional, organism-based; settings: not given

Question: For `C[C@@]1(c2ccc3c(N)ncnn23)O[C@H](CO)[C@@H](O)[C@H]1O`, which EC50 is on record?
Answer: Its EC50 is greater than 30 µM.

Question: For `N#C[C@@]1(c2ccc3c(N)ncnn23)O[C@H](CO)[C@@H](O)[C@H]1O` [GS-441524], which EC50 is on record?
Answer: The EC50 was 27.9 µM.

tested on: Human respirovirus 3; assay: Antiviral activity against Parainfluenza 3 C 243 infected in african green monkey Vero cells assessed as inhibition of virus induced cytopathic effect after 24 hrs by MTS assay; type: functional, organism-based; settings: Human respirovirus 3, C 243, Vero

Question: With `C[C@@]1(c2ccc3c(N)ncnn23)O[C@H](CO)[C@@H](O)[C@H]1O` as the molecule, how does the EC50 read?
Answer: The EC50 was 5.23 µM.

Question: For `N#C[C@@]1(c2ccc3c(N)ncnn23)O[C@H](CO)[C@@H](O)[C@H]1O` [GS-441524], which EC50 is on record?
Answer: The EC50 was 1.71 µM.

tested on: SARS-CoV; assay: Antiviral activity against SARS coronavirus Toronto-2 infected in african green monkey Vero cells assessed as inhibition of virus induced cytopathic effect after 24 hrs by MTS assay; type: functional, organism-based; settings: Severe acute respiratory syndrome-related coronavirus, Toronto-2, Vero

Question: Which EC50 does the source give for `C[C@@]1(c2ccc3c(N)ncnn23)O[C@H](CO)[C@@H](O)[C@H]1O` here?
Answer: The EC50 was greater than 30 µM.

Question: With `N#C[C@@]1(c2ccc3c(N)ncnn23)O[C@H](CO)[C@@H](O)[C@H]1O` [GS-441524] as the molecule, how does the EC50 read?
Answer: Its EC50 is 2.24 µM.

tested on: not listed separately; assay: Antiviral activity against Coxsackievirus A7 infected in human MRC5 cells assessed as inhibition of virus induced cytopathic effect after 24 hrs by MTS assay; type: functional, cell-based; settings: Enterovirus A, MRC5, 24 h
Outline: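 Cytoprotection (CPE) assay in MRC-5 cells infected with Coxsackie A strain A7 or A21. MTS dye reduction read out both protection from virus-induced CPE and compound cytotoxicity, giving EC50 and CC50.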

Question: Which EC50 does the source give for `C[C@@]1(c2ccc3c(N)ncnn23)O[C@H](CO)[C@@H](O)[C@H]1O` here?
Answer: The EC50 was greater than 30 µM.

Question: With `N#C[C@@]1(c2ccc3c(N)ncnn23)O[C@H](CO)[C@@H](O)[C@H]1O` [GS-441524] as the molecule, how does the EC50 read?
Answer: The EC50 was greater than 30 µM.

tested on: Coxsackievirus A21; assay: Antiviral activity against Coxsackievirus A21 infected in human MRC5 cells assessed as inhibition of virus induced cytopathic effect after 24 hrs by MTS assay; type: functional, organism-based; settings: Enterovirus C, MRC5, 24 h
Outline: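 EC50 taken from a cytoprotection (CPE) assay. Protection of virus-infected host cells is read out by MTS dye reduction. The Coxsackie A assay uses MRC-5 cells with strain A7 or A21.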

Question: Which EC50 does the source give for `C[C@@]1(c2ccc3c(N)ncnn23)O[C@H](CO)[C@@H](O)[C@H]1O` here?
Answer: Its EC50 is greater than 30 µM.

Question: With `N#C[C@@]1(c2ccc3c(N)ncnn23)O[C@H](CO)[C@@H](O)[C@H]1O` [GS-441524] as the molecule, how does the EC50 read?
Answer: Its EC50 is greater than 30 µM.

tested on: Vero; assay: Cytotoxicity against african green monkey Vero cells by MTS assay; type: cell-based; settings: chlorocebus sabaeus
Outline: (§1)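 CC50 measured in the uninfected host cells used in each CPE assay. Compound cytotoxicity is read out by MTS dye reduction.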

Question: For `C[C@@]1(c2ccc3c(N)ncnn23)O[C@H](CO)[C@@H](O)[C@H]1O`, which CC50 is on record?
Answer: The CC50 was greater than 30 µM.

Question: For `N#C[C@@]1(c2ccc3c(N)ncnn23)O[C@H](CO)[C@@H](O)[C@H]1O` [GS-441524], which CC50 is on record?
Answer: The CC50 was greater than 30 µM.

tested on: Vero; assay: Cytotoxicity against african green monkey Vero E6 cells by MTS assay; type: cell-based; settings: chlorocebus sabaeus; outline: as §1

Question: For `C[C@@]1(c2ccc3c(N)ncnn23)O[C@H](CO)[C@@H](O)[C@H]1O`, which CC50 is on record?
Answer: Its CC50 is greater than 30 µM.

Question: Which CC50 does the source give for `N#C[C@@]1(c2ccc3c(N)ncnn23)O[C@H](CO)[C@@H](O)[C@H]1O` [GS-441524] here?
Answer: The CC50 was greater than 30 µM.

tested on: HeLa; assay: Cytotoxicity against human HeLa cells by MTS assay; type: cell-based; settings: not given; outline: as §1

Question: Which CC50 does the source give for `N#C[C@@]1(c2ccc3c(N)ncnn23)O[C@H](CO)[C@@H](O)[C@H]1O` [GS-441524] here?
Answer: Its CC50 is greater than 30 µM.

tested on: not listed separately; assay: Cytotoxicity against human HuH7 cells by MTS assay; type: cell-based, Huh-7; settings: HuH7 cells

Question: For `C[C@@]1(c2ccc3c(N)ncnn23)O[C@H](CO)[C@@H](O)[C@H]1O`, which CC50 is on record?
Answer: Its CC50 is greater than 45 µM.

Question: Which CC50 does the source give for `N#C[C@@]1(c2ccc3c(N)ncnn23)O[C@H](CO)[C@@H](O)[C@H]1O` [GS-441524] here?
Answer: Its CC50 is greater than 89 µM.

tested on: MRC5; assay: Cytotoxicity against human MRC5 cells by MTS assay; type: cell-based; settings: not given; outline: as §1

Question: Which CC50 does the source give for `C[C@@]1(c2ccc3c(N)ncnn23)O[C@H](CO)[C@@H](O)[C@H]1O` here?
Answer: Its CC50 is greater than 30 µM.

Question: For `N#C[C@@]1(c2ccc3c(N)ncnn23)O[C@H](CO)[C@@H](O)[C@H]1O` [GS-441524], which CC50 is on record?
Answer: Its CC50 is greater than 30 µM.

tested on: MDCK; assay: Cytotoxicity against dog MDCK cells by MTS assay; type: cell-based, Canis lupus familiaris; settings: not given; outline: as §1

Question: With `C[C@@]1(c2ccc3c(N)ncnn23)O[C@H](CO)[C@@H](O)[C@H]1O` as the molecule, how does the CC50 read?
Answer: Its CC50 is greater than 30 µM.

Question: Which CC50 does the source give for `N#C[C@@]1(c2ccc3c(N)ncnn23)O[C@H](CO)[C@@H](O)[C@H]1O` [GS-441524] here?
Answer: The CC50 was greater than 30 µM.

tested on: Hepatitis C virus; assay: Inhibition of Hepatitis C virus genotype 1b NS5B RNA-dependent RNA polymerase using [33P]ATP after 90 mins by phosphoimaging; set-up: species or system Hepatitis C virus subtype 1b; settings: 1.5 h
Outline: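 Uses recombinant GT1b NS5B in 50 mM Tris–HCl pH 7.5 with 10 mM KCl, 1 mM DTT, 5 mM MgCl2, 0.2 unit/μL RNAsin and 0.01% BSA (final concentrations). 75 nM enzyme is pre-incubated with 4 ng/μL (50 nM) heteropolymer sshRNA template for 5 min at rt. Inhibitor is then added and incubated 5 min at RT.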

Question: For `C[C@@]1(c2ccc3c(N)ncnn23)O[C@H](COP(=O)(O)OP(=O)(O)OP(=O)(O)O)[C@@H](O)[C@H]1O`, which IC50 is on record?
Answer: Its IC50 is 20 µM.

Question: Which IC50 does the source give for `C=C[C@@]1(c2ccc3c(N)ncnn23)O[C@H](COP(=O)(O)OP(=O)(O)OP(=O)(O)O)[C@@H](O)[C@H]1O` here?
Answer: Its IC50 is 178 µM.

Question: Which IC50 does the source give for `C#C[C@@]1(c2ccc3c(N)ncnn23)O[C@H](COP(=O)(O)OP(=O)(O)OP(=O)(O)O)[C@@H](O)[C@H]1O` here?
Answer: Its IC50 is 232 µM.

Question: Which IC50 does the source give for `N#C[C@@]1(c2ccc3c(N)ncnn23)O[C@H](COP(=O)(O)OP(=O)(O)OP(=O)(O)O)[C@@H](O)[C@H]1O` [RDV-TP] here?
Answer: Its IC50 is 5.6 µM.
